Measurements from ChEMBL document CHEMBL3244257, “Effects of deuteration on locomotor activity of amphetamine” (J Med Chem, 1978).

What was measured:
Mus musculus [1] = experiment: Induction of spontaneous locomotor activity in Swiss-Webster albino mouse assessed as time required to show activity at 10.6 mg/kg, ip measured every 10 mins in first hour followed by every hour for 5 hrs; format: functional; conditions: route intraperitoneal
How it was run: (§1)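 Mice weighing 22–24 g, acclimated at least 2 weeks, fed and watered freely until testing, and split into groups of five, each mouse used once. Sulfate salts in normal saline given ip at 0.2 mL/10 g. Controls received saline. Activity was counted as photocell beam interruptions in six-beam circular cages. Tests ran between 11:00 a.m. and 5:00 p.m.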

[2] = Potency ratio of compound LD50 to protioamphetamine LD50 for ip dosed Swiss-Webster mouse; format: ADME, organism-based; conditions: in vivo
[3] = Acute toxicity in ip dosed Swiss-Webster mouse measured for 24 hrs; format: organism-based; conditions: in vivo
How it was run: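 Groups of mice given three intraperitoneal doses (313, 353 and 394 μM/kg), 14–22 mice per dose, observed for 24 h. LD50 in mg/kg derived from regression dose-response curves by the Litchfield and Wilcoxon method.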

Mus musculus [4] = experiment: Induction of spontaneous locomotor activity in Swiss-Webster albino mouse assessed as time required to show activity at 27.2 umol/kg, ip measured every 10 mins in first hour followed by every hour for 5 hrs; format: functional; how it was run: as §1
Mus musculus [5] = experiment: Induction of spontaneous locomotor activity in Swiss-Webster albino mouse assessed as total activity AUC at 10.6 mg/kg, ip; format: functional, organism-based; design: dose 10.6 mg/kg; conditions: tested as the 2H-labelled form; how it was run: as §1
Mus musculus [6] = experiment: Induction of spontaneous locomotor activity in Swiss-Webster albino mouse assessed as total activity AUC at 27.2 umol/kg, ip; format: functional, organism-based; conditions: tested as the 2H-labelled form; how it was run: as §1
Mus musculus [7] = experiment: Induction of spontaneous locomotor activity in Swiss-Webster albino mouse assessed as total activity AUC at 10 mg/kg, ip; format: functional, organism-based; design: dose 10 mg/kg; how it was run: as §1
Mus musculus [8] = experiment: Induction of spontaneous locomotor activity in Swiss-Webster albino mouse assessed as time required to show activity at 10 mg/kg, ip measured every 10 mins in first hour followed by every hour for 5 hrs; format: functional; conditions: route intraperitoneal; how it was run: as §1

| SMILES | LD50 at 24 h [3] [mg/kg] | Time (Mus musculus [4]) [min] | AUC (Mus musculus [6]) [cm2] | also measured |
| --- | --- | --- | --- | --- |
| O=S(=O)(O)O.[2H]c1c([2H])c([2H])c(C([2H])([2H])C([2H])(N)C([2H])([2H])[2H])c([2H])c1[2H] (racemic) | 149 | – | – | Time (Mus musculus [1]): 120 min; selectivity ratio [2]: 1.2 |
| O=S(=O)(O)O.[2H]c1c([2H])c([2H])c(C([2H])([2H])C(C)N)c([2H])c1[2H] (racemic) | 140 | 80 | – | selectivity ratio [2]: 1.13 |
| O=S(=O)(O)O.[2H]C([2H])([2H])C([2H])(N)C([2H])([2H])c1ccccc1 (racemic) | 143 | 100 | – | selectivity ratio [2]: 1.16 |
| O=S(=O)(O)O.[2H]C(C)(N)Cc1ccccc1 (racemic) | – | 100 | – | – |
| O=S(=O)(O)O.[2H]C(c1ccccc1)C(C)N (racemic) | – | 75 | – | – |
| O=S(=O)(O)O.[2H]C(C)(N)C([2H])([2H])c1ccccc1 (racemic) | – | 105 | – | – |
| CC(N)Cc1ccccc1 (racemic) | – | – | – | AUC (Mus musculus [5]): 350 cm2 |
| CC(N)Cc1ccccc1 (racemic; 2) | – | – | 349 | – |
| CC(N)Cc1ccccc1 (racemic; 3) | – | – | 367 | – |
| CC(N)Cc1ccccc1 (racemic; 4) | – | – | 370 | – |
| CC(N)Cc1ccccc1 (racemic; 5) | – | – | 355 | – |
| CC(N)Cc1ccccc1 (racemic; 6) | – | – | 374 | – |
| C[C@H](N)Cc1ccccc1.C[C@H](N)Cc1ccccc1.O=S(=O)(O)O [DEXTROAMPHETAMINE SULFATE] | 123 | – | – | AUC (Mus musculus [7]): 350 cm2; Time (Mus musculus [8]): 70 min |
